# Experimental data collected from several papers.
# Compare with care: the assays were run in different laboratories.
# Target: Mitogen-activated protein kinase 11 (MAPK11, Homo sapiens, UniProt Q15759)
Structure (SMILES),effect on,action,technique,tested at,endpoint,result
C=CC(=O)N1CCC[C@@H](n2nc(-c3ccc(Oc4ccccc4)cc3)c3c(N)ncnc32)C1,enzyme activity,inhibitor,,1 µM,inhibition,2%
CC(C)S(=O)(=O)c1ccc2nccc(Nc3ccc4sc(C5CCCC5)nc4c3)c2c1,enzyme activity,inhibitor,,1 µM,activity vs control,108%
C#Cc1cnc(Nc2ccnc(CO)c2)nc1Nc1ccccc1S(C)(=O)=NC#N (stereo not shown),cell-free assay,,,1 µM,remaining signal,82%
CN1CCN(C(=O)c2ccc(NC(=O)Nc3ccc(N(C)c4ccnc(Nc5ccc(CS(C)(=O)=O)cc5)n4)cc3)cc2)CC1,binding,,competition with immobilised ligand,1 µM,remaining binding,100%
Cc1cc(O)c(-c2ccc([C@@H](C)CN(C)C)cc2)c2c1[nH]c(=O)c1sccc12,enzyme activity,inhibitor,,0.1 µM,inhibition,5.56%
N#Cc1ccc(NC(=O)Nc2ccccc2)cc1,cell-free assay,,competition with immobilised ligand,25 µM,remaining binding,100%
C#Cc1cc(-c2cc(Nc3nc(N[C@@H](C)c4ccc(F)cn4)ncc3Cl)n[nH]2)ccc1C=O,enzyme activity,inhibitor,,0.2 µM,inhibition,21.9%
CCCCC(=O)Nc1ccc(-c2ccc3ncn(CCC)c(=O)c3c2)cn1,binding,,competition with immobilised ligand,0.5 µM,remaining binding,87%
CC#CC(=O)N1CCC[C@H]1c1nc(-c2ccc(C(=O)Nc3ccccn3)cc2)c2c(N)nccn12,enzyme activity,inhibitor,,1 µM,inhibition,0%
Cc1ccc(NC(=O)c2ccnc(C(F)(F)F)c2)cc1-c1cc(OCCO)nc(N2CCOCC2)c1,binding,,competition with immobilised ligand,1 µM,remaining binding,34%
